Assay [1] deals with Protein cereblon/Epidermal growth factor receptor (Homo sapiens), P00533+Q96SW2 [L858R,T790M]. As to the kind of experiment: Protac activity at CRBN/EGFR L858R/T790M mutant in human NCI-H1975 cells assessed as increase in ratio of LC3B2 to LC3B1 at 30 to 300 nM preincubated for 2 hrs in presence of Rapamycin and measured after 16 hrs by Western blot assay. It counts as cell-based. As to conditions: dose 30-300 nM, time 18.0 hrs. An outline of the steps: (§1)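 H1975 cells in RPMI 1640 with 10% serum. Autophagy was read by Western blot as the LC3B II/LC3B I ratio. Serum-free medium and rapamycin served as autophagy-inducing positive controls, and rapamycin was also combined with degrader. Where pretreatment applied, compounds were added for 2 h before a 16 h PROTAC treatment.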
A general note: In western blotting, separated proteins are transferred to a membrane and probed.

Assay [2] has as its system Epidermal growth factor receptor (Homo sapiens), P00533 [L858R,T790M]. Nature of the assay: Inhibition of EGFR L858R/T790M mutant phosphorylation in human NCI-H1975 cells at 1 to 100 nM measured after 16 hrs by Western blot assay. As to conditions: dose 1-100 nM. The assay is classed as cell-based. An outline of the steps:
(§2)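 Cells seeded at 1-3X10^5/well and treated one day later with compounds at the concentrations and times given. Lysed in RIPA buffer with protease inhibitors. 15 µg protein run on 8% SDS-PAGE, transferred to nitrocellulose, probed for EGFR or phospho-EGFR, ECL detection. Lung lines kept in RPMI 1640 with 10% fetal calf serum, 37 °C, 5% CO2. DC50 is an estimated value. Repeated more than 3 times.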

The test system of assay [3] is PC-9. As to the kind of experiment: Antiproliferative activity against human PC-9 cells assessed as inhibition of cell growth measured after 72 hrs by CCK-8 assay. The assay is classed as functional, cell-based. Particulars: PC-9, 72 h. Put shortly: (§3)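 Cells seeded at 3000 cells/well in 96-well plates and treated with graded compound concentrations one day later for 72 h. CCK-8 was added for 1–4 h and absorbance read at 450 nm. Lung cancer lines were kept in RPMI 1640 with 10% fetal calf serum at 37 °C and 5% CO₂.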
In general terms: Tetrazolium dyes change colour on reduction, which living cells bring about.

For assay [4], the system named is Protein cereblon/Epidermal growth factor receptor (Homo sapiens), P00533+Q96SW2 [L858R,T790M]. Nature of the assay: Protac activity at CRBN/EGFR L858R/T790M mutant in human NCI-H1975 cells assessed as induction of EGFR degradation at 300 nM pretreated for 24 hrs followed by compound washout and subsequent addition of fresh medium by Western blot assay relative to control. The assay is classed as cell-based. An outline of the steps: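 H1975 cells were treated with 300 nM PROTAC for 24 h. Medium was removed, cells were washed 3 times with PBS, and fresh RPMI 1640 with 10% fetal calf serum was added. Cells were harvested at time points up to 72 h after drug removal, and total EGFR was measured by Western blot.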

The nature of assay [5]: Antiproliferative activity against human PB1 cells assessed as inhibition of cell growth measured after 72 hrs by CCK-8 assay. The assay is classed as functional, cell-based. Particulars: PB1, 72 h. Put shortly:
as §3

The target in assay [6] is T1, Protein cereblon/Epidermal growth factor receptor (Homo sapiens, UniProt P00533+Q96SW2). Nature of the assay: Protac activity at CRBN/EGFR in human A549 cells assessed as induction of EGFR degradation by Western blot assay. The assay is classed as cell-based.
The subject of assay [7] is HCC827. As to the kind of experiment: Antiproliferative activity against human HCC827 cells assessed as inhibition of cell growth measured after 72 hrs by CCK-8 assay. It counts as functional, cell-based. Particulars: HCC827, 72 h. Put shortly: as §3
The test system of assay [8] is Protein cereblon/Epidermal growth factor receptor (Homo sapiens), P00533+Q96SW2 [L858R,T790M]. Nature of the assay: Protac activity at CRBN/EGFR L858R/T790M mutant in human NCI-H1975 cells assessed as induction of EGFR degradation at 0.3 uM pre-incubated for 2 hrs in the presence of MLN4924 and measured after 16 hrs by Western blot assay. The assay is classed as cell-based. As to conditions: time 18.0 hrs.

The test system is the same in assay [9]. Nature of the assay: Protac activity at CRBN/EGFR L858R/T790M mutant in human NCI-H1975 cells assessed as increase in ratio of LC3B2 to LC3B1 at 30 to 300 nM measured after 16 hrs by Western blot assay. As to conditions: dose 30-300 nM. The assay is classed as cell-based. Put shortly:
as §1

In assay [10] the test system is NCI-H1975. Nature of the assay: Induction of apoptosis in human NCI-H1975 cells expressing EGFR L858R/T790M mutant assessed as increase in number of apoptotic cells measured after 72 hrs by Annexin-V/FITC staining based flow cytometry method. It counts as functional, cell-based. Put shortly:
(§4)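 H1975 cells (8 × 10⁴/well, 12-well plates) treated one day after seeding at graded concentrations for 72 h. Collected, stained with Annexin V-FITC, and apoptosis measured by flow cytometry.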
(A flow cytometer gives signals particle by particle.)

For assay [11], the system named is NCI-H1975. Nature of the assay: Antimigratory activity in human NCI-H1975 cells expressing EGFR L858R/T790M mutant at 500 nM measured after 24 hrs by wound healing assay. It counts as functional, cell-based. An outline of the steps:
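H1975 cells seeded in 24-well plates, scratched at confluence with a pipette tip 24 h later and washed three times with PBS. Then incubated with degrader at 300 or 500 nM. Six photos per well taken at set time points, and the uncovered wound area quantified.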

Assay [12] has as its system NCI-H1975. Nature of the assay: Cell cycle arrest in human NCI-H1975 cells expressing EGFR L858R/T790M mutant assessed as decrease of cell population in S phase at […] measured after 48 hrs by RNaseA/propidium iodide staining based flow cytometry. The assay is classed as functional. Particulars: dose lower 0.03 nM. An outline of the steps: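 H1975 cells (1 × 10⁵/well, 6-well plates) treated one day after seeding at the indicated concentrations for 48 h. Washed in cold PBS, fixed in cold ethanol at −20 °C for over 24 h, then stained with PI/RNase for 30 min at 37 °C in the dark. Phase distribution measured by flow cytometry.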

The subject of assay [13] is Protein cereblon/Epidermal growth factor receptor (Homo sapiens), P00533+Q96SW2 [L858R,T790M]. As to the kind of experiment: Protac activity at CRBN/EGFR L858R/T790M mutant in human NCI-H1975 cells assessed as increase in cell doubling time at 100 to 300 nM measured after 4 days by […] staining based fluorescence assay. As to conditions: dose 100-300 nM, time 4.0 day.
Assay [14] has as its system HEK-293T. Nature of the assay: Cytotoxicity against human HEK293T cells assessed as inhibition of cell growth measured after 72 hrs by CCK-8 assay. It counts as cell-based. Put shortly: as §3
Assay [15] deals with T1, Protein cereblon/Epidermal growth factor receptor. Nature of the assay: Protac activity at CRBN/EGFR in mouse BaF3 cells assessed as induction of EGFR degradation by Western blot assay. It counts as cell-based.
Assay [16] has as its system BaF3. As to the kind of experiment: Antiproliferative activity against mouse BaF3 cells assessed as inhibition of cell growth measured after 72 hrs by CCK-8 assay. It counts as functional, cell-based. Particulars: BaF3, 72 h. Put shortly: as §3
For assay [17], the system named is Protein cereblon/Epidermal growth factor receptor (Homo sapiens), P00533+Q96SW2 [L858R,T790M]. Nature of the assay: Protac activity at CRBN/EGFR L858R/T790M mutant in human NCI-H1975 cells assessed as induction of EGFR degradation at 0.3 uM pre-incubated for 2 hrs in the presence of Bafilomycin A1 and measured after 16 hrs by Western blot assay. It counts as cell-based. As to conditions: time 18.0 hrs.

Assay [18] has as its target T1, Protein cereblon/Epidermal growth factor receptor. Nature of the assay: Protac activity at CRBN/EGFR in human PB1 cells assessed as induction of EGFR degradation by Western blot assay. The assay is classed as cell-based.
Assay [19] concerns Protein cereblon/Epidermal growth factor receptor (Homo sapiens), P00533+Q96SW2 [L858R,T790M]. Nature of the assay: Protac activity at CRBN/EGFR L858R/T790M mutant in human NCI-H1975 cells assessed as induction of EGFR degradation measured after 16 hrs by Western blot assay. It counts as cell-based. Put shortly: as §2
Assay [20] has as its system NCI-H1975. Nature of the assay: Induction of apoptosis in human NCI-H1975 cells expressing EGFR L858R/T790M mutant assessed as decrease in number of viable cells measured after 72 hrs by Annexin-V/FITC staining based flow cytometry method. It counts as functional, cell-based. An outline of the steps:
as §4

The subject of assay [21] is NCI-H1975. As to the kind of experiment: Antiproliferative activity against human NCI-H1975 cells assessed as inhibition of cell growth measured after 72 hrs by CCK-8 assay. The assay is classed as functional, cell-based. As to conditions: NCI-H1975, 72 h. An outline of the steps: as §3
The test system of assay [22] is BJ. As to the kind of experiment: Cytotoxicity against human BJ cells assessed as inhibition of cell growth measured after 72 hrs by CCK-8 assay. The assay is classed as cell-based. An outline of the steps: as §3

Results on two compounds are retold here after ChEMBL document CHEMBL4825665, “Effective degradation of EGFRL858R+T790M mutant proteins by CRBN-based PROTACs through both proteosome and autophagy/lysosome degradation systems” (Eur J Med Chem, 2021).

The source made the active and inactive calls. No cut-off for these calls is given here.

In general, IC50 refers to the point on the concentration scale where inhibition reaches its midpoint. As a reminder, the DC50 is the concentration giving 50% degradation.

On to `C=CC(=O)Nc1cc2c(Nc3ccc(F)c(Cl)c3)ncnc2cc1OCCCN1CCN(C(=O)CCCCCCNc2cccc3c2C(=O)N(C2CCC(=O)NC2=O)C3=O)CC1` (centres undefined), for which the outcome in [1], in [2], in [4], in assay [9], in [10] and in [11] was Active. Moreover, the result in [12], in assay [13] and in assay [19] was Active. The IC50 in [3] is 3.94 nM; in [5] it was 89.5 nM; in [7] it was 1.15 nM; in assay [14], more than 10000 nM; in [16], 51.3 nM; in assay [21] it was 26.5 nM. In addition, the IC50 in assay [22] is more than 10000 nM. The DC50 entry in assay [6] is “Not Active”; in assay [15], 100 nM; in assay [18], “Not Active”. Moreover, the outcome in assay [8] and in assay [17] was inactive. The Activity entry in assay [20] is “Dose-Dependent Effect”.
In the case of `C=CC(=O)Nc1cc2c(Nc3ccc(F)c(Cl)c3)ncnc2cc1OCCCN1CCN(C(=O)CCCCCNc2cccc3c2C(=O)N(C2CCC(=O)NC2=O)C3=O)CC1` (centres undefined), the result in assay [1], in assay [2], in assay [4], in [9], in assay [10] and in assay [11] was Active. Besides, the result in assay [12], in assay [13] and in assay [19] was Active. The IC50 was 2.6 nM in [3]; 45 nM in [5]; 2.12 nM in assay [7]; more than 10000 nM in assay [14]; 71.3 nM in [16]; 22.1 nM in assay [21]. Moreover, the IC50 in [22] is more than 10000 nM. The half-maximal degradation concentration (DC50) result in [6] was “Not Active”; in assay [15] it was 100 nM; in [18], “Not Active”. In addition, the result in assay [8] and in [17] was inactive. In [20], the Activity result was “Dose-Dependent Effect”.
